Bioassay records from PubChem BioAssay.
KCNK9 block – KCNK9 potassium channel inhibitors, primary screen, HEK293 cells, thallium flux; FluxOR thallium flux fluorescence; active compounds read low; B-score at 10 µM; hit rate 1.2% among 310,000;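 active = ratio B-score over 3 SD below the library mean, with starting fluorescence within 5 SD of its mean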;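 also: negative B-score means less thallium flux so channel inhibition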
KCNQ1 inh – inhibitors of human KCNQ1 channel, primary screen, cell-based, thallium flux, high-throughput. Potassium voltage-gated channel subfamily KQT member 1 (Homo sapiens), P51787. CHO-K1 KCNQ1, FluxOR thallium flux fluorescence; active compounds read high. B-score at 10 µM. hit rate 1.3% among 310,000. AID 2642, 2010;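 active = compounds whose thallium flux B-score, printed positive for inhibition, exceeds three library SD while starting fluorescence stays within three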;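 also: channel opened by potassium depolarization with thallium stimulus after 20 min compound exposure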
Target sequence (P51787 whole entry, looked up): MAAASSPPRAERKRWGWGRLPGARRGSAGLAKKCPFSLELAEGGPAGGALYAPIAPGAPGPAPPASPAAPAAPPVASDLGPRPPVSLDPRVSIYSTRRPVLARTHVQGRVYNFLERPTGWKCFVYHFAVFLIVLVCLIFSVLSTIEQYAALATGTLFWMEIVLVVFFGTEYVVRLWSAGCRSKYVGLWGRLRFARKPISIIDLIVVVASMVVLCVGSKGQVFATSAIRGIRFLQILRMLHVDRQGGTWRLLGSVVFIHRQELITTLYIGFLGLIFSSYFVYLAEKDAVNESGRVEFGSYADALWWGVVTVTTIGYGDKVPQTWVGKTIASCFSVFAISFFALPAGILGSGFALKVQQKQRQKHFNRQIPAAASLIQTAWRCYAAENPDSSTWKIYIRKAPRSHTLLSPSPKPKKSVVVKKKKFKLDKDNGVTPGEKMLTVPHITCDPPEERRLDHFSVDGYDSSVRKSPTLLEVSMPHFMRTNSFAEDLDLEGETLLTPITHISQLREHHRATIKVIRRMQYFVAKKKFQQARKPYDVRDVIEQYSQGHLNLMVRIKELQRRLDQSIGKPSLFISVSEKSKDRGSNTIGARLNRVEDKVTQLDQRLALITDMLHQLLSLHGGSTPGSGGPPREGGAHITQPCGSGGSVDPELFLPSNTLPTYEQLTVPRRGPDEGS
KCC2 mod – KCC2 cotransporter modulators, thallium flux, primary screen, cell-based, HEK293 KCC2, FluoZin-2 fluorescence, MLSMR; Solute carrier family 12 member 5 (Homo sapiens), Q9H2X9; AID 1456, 2008; B-score of Tl+ flux slope (higher = more flux/activation; lower = inhibition) at 10 µM; KCC2 cells, thallium flux FluoZin-2 fluorescence; hit rate 2.2% among 190,000;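 active = thallium flux slope and its plate-corrected score both differing from the plate sample mean at a set confidence after two filtering rounds, in either direction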;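 also: slope of fluorescence scaled to starting intensity during 10 to 20 s after thallium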
hERG rescue – hERG rescue from dofetilide block, primary screen, cell-based, CHO-hERG, FluxOR thallium flux, dofetilide IC70; Voltage-gated inwardly rectifying potassium channel KCNH2 (Homo sapiens), Q12809; dofetilide IC70 present; activation (rescue from dofetilide block), less the hit threshold, % at 10 µM; hit rate 0.51% among 310,000;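 active = activation above the mean of controls blocked by dofetilide plus 5 SD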;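 also: thallium influx through hERG after potassium depolarization seen as dye fluorescence rise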
KCNK3 block – human KCNK3 channel inhibitors, primary screen, CHO cells, FluxOR thallium flux, B-score; AID 602410, 2012; Potassium channel subfamily K member 3 (Homo sapiens), O14649; B-score at 10 µM; hit rate 0.84% among 340,000; FluxOR fluorescence; active compounds read low;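 active = B-score under library mean minus 4 SD, starting fluorescence ratio at most library mean plus 5 SD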;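 also: more negative B-score means stronger inhibition of thallium flux through KCNK3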
KCNQ1 act – potentiators or activators of KCNQ1 channel, primary screen, cell-based, thallium flux, high-throughput; Potassium voltage-gated channel subfamily KQT member 1 (Homo sapiens), P51787; CHO-K1 KCNQ1, thallium flux FluxOR fluorescence; active compounds read high; B-score at 10 µM; hit rate 0.35% among 310,000; AID 2648, 2010;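 active = fluorescence ratio B-score, a plate-corrected score, at least three library SD, with initial intensity B-score within 5 SD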
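assay system = KCNQ1-transfected CHO-K1 cells | medium = assay buffer with matched DMSO | probe or stimulus = depolarizing K+/Tl+ stimulus, K2SO4 and Tl2SO4 each 12.5 mM in 5x stock | dosing = single dose | incubation = dye 90 min, compound 20 min, room temperature | detection = kinetic FluxOR fluorescence, 10 s baseline plus 110 s post-stimulus | evaluation = ratio B score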
KCNK3 confirm – retest of human KCNK3 channel inhibitors, confirmation, CHO cells, FluxOR thallium flux, triplicate; shares compounds with KCNK3 block; FluxOR fluorescence; 0% buffer, 100% carvedilol maximal block; ratio percent of control, % at 10 µM; hit rate 99% among 2,400; AID 651638, 2012;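 active = ratio percent of control, averaged over triplicates, above buffer control mean plus 5 SD, cut at about 64% in these data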;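 also: ratio is the fluorescence rise from min to max over baseline after thallium stimulus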
KCNK3 uninduced – thallium flux inhibition in non-induced cells, primary screen, counter-screen for KCNK3 inhibitor project, cell-based, non-induced KCNK3 line, FluxOR thallium, triplicate | shares compounds with KCNK3 block | non-induced KCNK3 parental cells; active compounds read low | thallium flux ratio (lower = more inhibition) at 10 µM | hit rate 40% among 2,400 | AID 651747, 2012;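 active = thallium flux ratio, averaged over three wells, more than 5 SD below the buffer control mean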;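 also: host cells are CHO cells without KCNK3 induction; ratio is peak minus trough fluorescence over baseline then normalized to buffer controls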
* marks the source's active call; other numbers are inactive results. Sampled rows, rich in hits. Any-hit rate of the full collection: about 4.1%.

CCOc1cc(/C=C2\C(=O)ON=C2c2ccccc2)cc(Br)c1O was read as KCNK9 block inactive, KCNQ1 inh 6*, hERG rescue -31.7, KCNK3 block -8.82*, KCNQ1 act inactive, KCNK3 confirm 135.3* and KCNK3 uninduced 0.0977*.
`O=C(NCc1ccc2c(c1)OCO2)c1ccc(CSCc2ccc(Cl)cc2)o1` gave KCNK9 block inactive, KCNQ1 inh inactive, KCC2 mod -0.353, hERG rescue -8.2, KCNK3 block -8.79*, KCNQ1 act inactive, KCNK3 confirm 96.3* and KCNK3 uninduced 0.138*.
Screening O=C1CC(N2CCC(c3nc4ccccc4[nH]3)CC2)C(=O)N1Cc1ccccc1 (stereo not drawn) returned KCNK9 block inactive, KCNQ1 inh inactive, KCC2 mod 0.802, hERG rescue -4.1, KCNK3 block inactive and KCNQ1 act inactive.
`COc1cc(/C=C/C(=O)OCC(=O)NCCc2ccc(F)cc2)ccc1OC(F)F` gave KCNK3 block inactive.
COc1ccccc1N1CCN(C(=O)CN2C(=O)c3cccc4cccc(c34)C2=O)CC1 was read as KCNK9 block inactive, KCNQ1 inh inactive, KCC2 mod -0.75, hERG rescue -10.3, KCNK3 block inactive and KCNQ1 act inactive.
COc1ccc(OC)c(Nc2nc(NCc3ccco3)c3ccccc3n2)c1 was read as KCNK9 block inactive, KCNQ1 inh inactive, hERG rescue -9.4, KCNK3 block -16.5*, KCNQ1 act inactive, KCNK3 confirm 133.7* and KCNK3 uninduced 0.152*.
COC(=O)CSc1nnc2n(C3CCCCC3)c(=O)c3c4c(sc3n12)CCCC4 was read as KCNK9 block inactive, KCNQ1 inh inactive, hERG rescue -10.5, KCNK3 block -9.52*, KCNQ1 act inactive, KCNK3 confirm 96.0* and KCNK3 uninduced 0.153*.
`O=C(NNC(=O)c1cc(-c2ccccc2)nc2ccccc12)Nc1cccc(Cl)c1` gave KCNK9 block inactive, KCNQ1 inh 13*, KCC2 mod 1.33, hERG rescue -22.1, KCNK3 block -9.9*, KCNQ1 act inactive, KCNK3 confirm 114.7* and KCNK3 uninduced inactive.
For CC1CCN(c2ccccc2NC(=O)c2ccc(Br)o2)CC1 the results were KCNK9 block -7.98*, KCNQ1 inh inactive, hERG rescue -10.1, KCNK3 block -9.02*, KCNQ1 act inactive, KCNK3 confirm 125.7* and KCNK3 uninduced 0.153*.
Cc1cc(O)c(C(C)C)cc1NC(=O)Nc1cc(Cl)ccc1Cl was read as KCNK3 block -11.8*, KCNK3 confirm 114.3* and KCNK3 uninduced 0.159*.
Screening O=C(c1ccccc1)c1ccc(-n2ccnc2)c([N+](=O)[O-])c1 returned KCNK9 block inactive, KCNQ1 inh inactive, hERG rescue -4.6, KCNK3 block inactive and KCNQ1 act inactive.
COc1ccc(OC)c(S(=O)(=O)n2cnc3cc(C)c(C)cc32)c1 was read as KCNK9 block inactive, KCNQ1 inh inactive, KCC2 mod -0.0317, hERG rescue -4.8, KCNK3 block -11.2*, KCNQ1 act inactive, KCNK3 confirm 98.7* and KCNK3 uninduced inactive.
Screening CCC(C)(C)n1nnnc1C(c1ccccc1)N1CCc2ccccc2C1 (stereo not drawn) returned KCNK9 block inactive, KCNQ1 inh inactive, KCC2 mod -1.29, hERG rescue -13.3, KCNK3 block -9.36*, KCNQ1 act inactive, KCNK3 confirm 110.0* and KCNK3 uninduced inactive.
`CCOC(=O)CCSc1nc(C(C)(C)C)cc(C(F)(F)F)c1C#N` gave KCNK9 block inactive, KCNQ1 inh 6*, KCC2 mod 0.48, hERG rescue -13.1, KCNK3 block -8.86*, KCNQ1 act inactive, KCNK3 confirm 131.0* and KCNK3 uninduced 0.127*.
Cc1nn(C)cc1S(=O)(=O)NCc1ccccc1Cl was read as KCNK9 block inactive, KCNQ1 inh inactive, hERG rescue -4.3, KCNK3 block inactive and KCNQ1 act inactive.
O=C(Nc1ccc(Nc2ccccc2)cc1)c1ccc(Cl)c([N+](=O)[O-])c1 was read as KCNK9 block inactive, KCNQ1 inh inactive, hERG rescue -7.0, KCNK3 block -10.9*, KCNQ1 act inactive, KCNK3 confirm 125.0* and KCNK3 uninduced 0.153*.
For Cc1c(C(=O)N2CCN(CC(=O)Nc3ccccc3Cl)CC2)oc2ccc(Br)cc12 the results were KCNK3 block inactive.
`COCCN1CCN(C(=O)c2ccc3oc(CCc4ccccc4)nc3c2)CC1` gave KCNK9 block inactive, KCNQ1 inh inactive, hERG rescue -7.5, KCNK3 block inactive and KCNQ1 act inactive.
COc1cc(COC(=O)Oc2ccc(CNC(C)=O)cc2OC)c([N+](=O)[O-])cc1OC was read as KCNK9 block inactive, KCNQ1 inh inactive, hERG rescue -7.0, KCNK3 block inactive and KCNQ1 act inactive.
`O=C(Nc1cc(-c2nc3ncccc3o2)ccc1Cl)c1ccc([N+](=O)[O-])o1` gave KCNK9 block inactive, KCNQ1 inh inactive, hERG rescue -6.6, KCNK3 block inactive and KCNQ1 act inactive.
For COc1ccc(CCn2c(=N)c(C(=O)NC3CCCC3)cc3c(=O)n4cccc(C)c4nc32)cc1 the results were KCNK9 block inactive, KCNQ1 inh 13*, hERG rescue -36.0, KCNK3 block -12.6*, KCNQ1 act inactive, KCNK3 confirm 114.3* and KCNK3 uninduced inactive.
COc1ccc(-c2csc(N(CC3CCCO3)C(=O)c3cccs3)n2)cc1 (stereo not drawn) was read as KCNK9 block inactive, KCNQ1 inh inactive, KCC2 mod 0.167, hERG rescue -14.2, KCNK3 block -9.97*, KCNQ1 act inactive, KCNK3 confirm 116.7* and KCNK3 uninduced inactive.
For Clc1ccc(-c2nnc(-c3ccco3)o2)cc1 the results were KCNK9 block inactive, KCNQ1 inh inactive, KCC2 mod 1.11, hERG rescue -4.7, KCNK3 block inactive and KCNQ1 act inactive.
